From PubChem
CASP6 VEID inh: caspase-6 (human) enzyme inhibition; purified caspase-6, Z-VEID-R110 cleavage fluorescence; inhibition, % at 12.5 µM; 0.53% of 350,000 active; AID 686996;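 active = mean inhibition across replicates at least about 35%, with every replicate also reaching that limit, limit read from the data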;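 also: 0% = median of neutral control wells and 100% = no fluorescence left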
NSD2 inh: inhibitors of human histone methyltransferase NSD2; AID 743445; inhibition, % at 12.5 µM; NSD2 peptide methylation, AlphaScreen, 120 min; O96028; 0.54% of 310,000 active; in the data active = inhibition above about 50%
UCH37 inh: human UCH37 deubiquitinating enzyme inhibition; purified proteasome/UCH37, Ub-AMC cleavage fluorescence; inhibition, % (no concentration beside the values); 0.33% of 330,000 active; AID 588478;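 active = mean inhibition over replicate wells above about 20%, limit read from the data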;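 also: 0% = compound-free wells with enzyme and 100% = wells lacking proteasome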
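Signal – fluorescence, ex 355 nm, em 460 nm · System – Proteasome-bound UCH37 · Input – 0.15 nM proteasome as dispensed · Timing – 30 min preincubation with enzyme, 25 min cleavage at room temperature · Read-out basis – percent inhibition of cleavage signal versus uninhibited and no-proteasome wells · Medium – Tris-HCl pH 7.4 with ATP-MgCl2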
SIRT5 block: sirtuin-5 (human) deacylase inhibition; Purified SirT5, succinyl-peptide AMC, trypsin-coupled fluorescence; inhibition, % at 15 µM; AID 652115; 1.1% of 330,000 active; in the data active = inhibition above about 15%
FGF22 binding: binders of recombinant human FGF22 by thermal shift. Q9HCT0. SYPRO orange fluorescence; percent of sucrose octasulfate shift, DMSO zero. activity (Tm shift, normalised), % at 9.99 µM. 1.5% of 340,000 active;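 active = mean Tm shift, scaled 0 neutral to 100 positive control, at about 1.3% or above, every replicate too, limit read from the data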
* marks the source's active call; other numbers are inactive results; x = not tested or not shown. Compounds with a hit are over-represented: about 2.6% of the library has one in this group of screens.

SMILES	CASP6 VEID inh	NSD2 inh	UCH37 inh	SIRT5 block	FGF22 binding
O=C(O)c1ccc(NS(=O)(=O)/C=C/c2ccccc2)cc1O	43.5*	4.0	2.5	0.5	1.0
Cc1nc(C)c(C(=O)NN=Cc2c[nH]c3ccccc23)s1	x	x	-140.3	x	x
C[C@H]1CN([C@@H](C)CO)S(=O)(=O)c2ccc(-c3cncnc3)cc2O[C@H]1CN(C)Cc1ccccc1	1.1	x	x	-0.5	-0.1
COc1ccc(S(=O)(=O)N2CCC(C(=O)NCCC3=CCCCC3)CC2)cc1C	-3.7	-4.7	22.1*	-1.7	0.0
O=C(CCNc1n[nH]c(=O)[nH]c1=O)NN=Cc1cccc(OCc2ccccc2)c1	x	x	0.5	x	x
CC(NC(=O)c1ccccc1)C(=O)N/N=C/c1cccc([N+](=O)[O-])c1 (configuration not stated)	-5.3	-1.8	x	-2.8	43.0*
O=C1c2c(O)cccc2Cc2cccc(O)c21	0.5	x	3.4	x	0.0
O=C(C[C@@H]1CC[C@H]2[C@@H](COC[C@@H](O)CN2Cc2ccncc2)O1)NCc1ccncc1	-0.7	x	x	18.6*	-0.1
COc1ccc(C=NNC(=O)CCc2nc3ccccc3[nH]2)cc1	x	x	4.7	x	x
CN(N=Cc1cccs1)c1cc(=O)n(C)c(=O)[nH]1	x	x	20.8*	x	x
CCC(=O)Nc1ccc2c(c1)C(=O)N(C)C[C@H](OC)[C@H](C)CN(CCC(F)(F)F)[C@@H](C)CO2	-0.6	x	x	3.5	-0.1
Cn1cc(CN2CCN(CCc3ccccc3)C(CCO)C2)cn1 (configuration not stated)	-4.7	0.9	3.2	0.0	43.8*
Cc1ccc(S(=O)(=O)N[C@@H](CO)C(=O)N[C@@H](Cc2ccc(O)cc2)C(=O)O)cc1	1.5	-0.6	-1.5	21.3*	-0.5
CCNC(=O)C[C@@H]1CC[C@@H]2[C@H](COC[C@@H](O)CN2Cc2ccccc2F)O1	-1.4	x	x	1.7	0.0
O=C(C1=C[C@@H](C2CCCCC2)C[C@@H](OCc2ccc(CO)cc2)O1)N1CCOCC1	1.6	x	0.5	0.5	0.5
COC(=O)C[C@H]1C[C@@H]2c3cc(NS(=O)(=O)c4ccc(F)cc4)ccc3O[C@@H]2[C@@H](CO)O1	1.7	x	x	3.0	0.2
O=C(OCC(=O)c1c[nH]c2ccccc12)c1cc(Br)ccc1O	-1.3	-1.2	-3.0	2.6	43.3*
COc1ccc(CN2C[C@H](O)COC[C@@H]3O[C@H](CC(=O)N4CCc5ccccc5C4)CC[C@H]32)cc1	-2.8	x	x	15.3*	-0.1
Cc1cccc(-c2ccc([C@H]3[C@@H](CO)N4C(=O)CN(S(=O)(=O)c5cccc(F)c5)C[C@@H]34)cc2)c1	-2.6	x	x	17.1*	-0.5
CCOC(=O)N1CCN(C(=O)Cn2nc(C)n3nc(-c4ccc(OC)cc4)cc3c2=O)CC1	37.8*	2.1	-1.9	-3.2	0.1
COc1ccc(C(=O)Nc2ccc3ccccc3c2)c(OC)c1	42.9*	-5.9	1.3	-7.1	0.8
O=C(c1ccccc1)C1C(=O)c2ccccc2C1=O	1.9	38.8	30.6*	1.0	-0.2
CC(C)NC(=O)Nc1ccc2c(c1)CC(=O)N([C@H](C)CO)C[C@@H](C)[C@@H](CN(C)C(=O)NC(C)C)O2	0.6	x	x	-1.8	0.5
O=C(C[C@H]1C[C@H]2c3cc(NC(=O)Nc4ccccc4F)ccc3O[C@H]2[C@H](CO)O1)NCc1ccc(Oc2ccccc2)cc1	-6.7	x	x	-0.2	0.1
COc1ccc(S(=O)(=O)N(C)C[C@@H]2Oc3c(NC(=O)c4ccncc4)cccc3C(=O)N([C@@H](C)CO)C[C@H]2C)cc1	0.1	x	x	16.5*	-0.4
SMILES	CASP6 VEID inh	NSD2 inh	UCH37 inh	SIRT5 block	FGF22 binding
CS(=O)(=O)C1=NSC2=NC(=O)/C(=C\c3ccc(OS(=O)(=O)c4ccccc4)cc3)C(=N)N21	8.7	17.1	1.7	16.9*	0.2
COc1ccc(Cl)cc1NC(=O)CCN1CCN(Cc2ccccc2)CC1	-1.4	0.5	3.6	21.8*	0.0
C[C@H](CO)N1C[C@H](C)[C@H](CN(C)Cc2ccncc2)Oc2ccc(NS(C)(=O)=O)cc2CC1=O	2.7	x	x	x	-0.1
CCn1c(SCC(=O)Nc2ccc(C(C)=O)cc2)nnc1C1CC1	5.0	-4.8	0.9	16.3*	-0.4
O=C(CNC(=O)c1ccccc1O)NN=Cc1cc(Br)ccc1OC(=O)/C=C/c1ccco1	x	x	2.0	x	x
O=S1(=O)CC(N2CCC(c3ccccc3)CC2)CN1Cc1ccccc1 (configuration not stated)	-4.0	x	x	37.2*	0.0
C[C@H]1CN([C@@H](C)CO)C(=O)c2cccc(NS(=O)(=O)c3cn(C)cn3)c2O[C@H]1CN(C)C(=O)Nc1cccc2ccccc12	17.5	x	x	1.6	0.2
COc1ccc(S(=O)(=O)N(C)C[C@@H]2OCCCC[C@H](C)Oc3ccc(NS(=O)(=O)c4ccc(Cl)cc4)cc3C(=O)N([C@@H](C)CO)C[C@@H]2C)cc1	0.3	x	x	7.3	0.0
COc1ccc(-n2c(CN3CCN(C)CC3)nc3ccc([N+](=O)[O-])cc3c2=O)c(OC)c1	-5.5	3.6	-0.4	-1.8	-0.2
O=C1/C(=C/C=C/c2ccco2)SC(=S)N1NS(=O)(=O)c1ccccc1	78.9*	118.9*	19.5	43.2*	0.3
Cc1onc(-c2ccccc2)c1C(=O)N(Cc1ccco1)Cc1cccs1	46.6*	-0.5	-1.8	-0.3	0.4
CCOC(=O)c1[nH]c(C)c(C=NO)c1C	x	x	0.3	x	x
O=C(CN(Cc1ccco1)C(=O)c1ccc(N2CCCC2=O)cc1)Nc1ccccc1C(F)(F)F	8.6	0.0	1.3	-0.1	-0.2
COc1ccc(C2SCC(=O)N2c2ccc(OC)cc2)cc1 (configuration not stated)	0.8	0.2	3.6	-0.6	-0.1
Cc1ccc(S(=O)(=O)N2[C@@H](c3ccc(C(C)(C)C)cc3)C(C(=O)O)=CC[C@H]2c2ccc(Cl)cc2)cc1	25.7	x	15.2	16.2*	40.7
C[C@@H]1CN([C@@H](C)CO)C(=O)Cc2cc(NC(=O)CCC(F)(F)F)ccc2O[C@H]1CN(C)Cc1ccc(Oc2ccccc2)cc1	x	x	x	21.8*	-0.3
C[C@@H](NC(=O)C[C@H]1CC[C@@H](NS(=O)(=O)c2cccc(F)c2)[C@@H](CO)O1)c1ccccc1	0.9	x	x	-1.7	0.0
CCCOc1ccc(N/C=C/C(=O)c2ccc(OC)c(OC)c2)cc1	-1.7	-3.1	x	16.7*	-0.1
O=C(c1ccc(F)cc1)N1CC(=O)N2[C@H](C1)[C@@H](c1ccc(C#CCC3CCCC3)cc1)[C@@H]2CO	0.5	x	x	-2.8	0.0
CCOc1ccc(S(=O)(=O)NCCC(=O)NCC2(N3CCCCC3)CCCCC2)cc1	49.6*	-0.1	2.8	-2.2	0.2
COC(=O)C1C(O)C(C)C(O)C(C)(O)/C=C\C=C(/C)C(=O)Nc2c(C)c(OC(C)=O)c3c(c2O)C(=O)C(C)=C2OCOC(=C23)/C(C)=C/C(C)(O)C(O)C(C)C1O (configuration not stated)	56.9*	11.4	x	6.5	-0.1
CC(=O)N(C)C[C@H]1Oc2cc(C3=CCCC3)ccc2S(=O)(=O)N([C@H](C)CO)C[C@H]1C	1.8	x	x	-1.8	-0.3
COc1ccc(C2/C(=C(/O)c3ccc4c(c3)CC(C)O4)C(=O)C(=O)N2CCN2CCOCC2)cc1 (configuration not stated)	x	-4.6	4.3	x	x
